The text below walks through data of paper PMC2846993 (Biochimica et biophysica acta, 2010).

For series [1], the target named is Wild type (wt) human Glu^1-Pg (plasminogen) (human). Kind of series: SPR. For orientation: Surface plasmon resonance follows binding to a sensor surface in real time, without labels.
For series [2], the target named is T1, Glu^1-Pg activation by uPA (Homo sapiens, UniProt P00747). In words: uPA-catalyzed Pg activation, chromogenic substrate S-2251. It counts as biochemical. To be noted: 1 mM 6-AHA.
For series [3], the target named is T1, Glu^1-Pg activation by uPA. To be noted: 6-AHA, acetate buffer; ref [34]; cited from earlier work.
The test system of series [4] is Glu^1-Pg. The note with it: saturating amounts of 6-AHA, Cl^−-containing buffer; ref [14],[19],[20]; cited from earlier work.
Series [5] is described as follows: Sedimentation equilibrium / self-association. To be noted: PAM 22 μM, 20 °C, representative scan at 15,000 rpm. Format: physicochemical. The method in brief: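 Test protein at 22 μM final in 10 mM HEPES/100 mM NaCl, pH 7.4, at 20 °C. Centrifuged at 10,000 and 15,000 rpm. Apparent molecular weight came from a global fit of three scans at both speeds. Radius vs absorbance was simulated for the purely monomeric protein.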

Series [6] deals with Glu^1-Pg activation by SK (Homo sapiens, UniProt P00747). Kind of series: SK-mediated. Format: biochemical, human Glu^1-Pg; SK from Streptococcus equisimilis.

Several values for one entry are separate records, joined by “and”; a condition that tells them apart may be missing. Equal entries are not always repeated.

T1 sequence (P00747 20-810 limits assumed): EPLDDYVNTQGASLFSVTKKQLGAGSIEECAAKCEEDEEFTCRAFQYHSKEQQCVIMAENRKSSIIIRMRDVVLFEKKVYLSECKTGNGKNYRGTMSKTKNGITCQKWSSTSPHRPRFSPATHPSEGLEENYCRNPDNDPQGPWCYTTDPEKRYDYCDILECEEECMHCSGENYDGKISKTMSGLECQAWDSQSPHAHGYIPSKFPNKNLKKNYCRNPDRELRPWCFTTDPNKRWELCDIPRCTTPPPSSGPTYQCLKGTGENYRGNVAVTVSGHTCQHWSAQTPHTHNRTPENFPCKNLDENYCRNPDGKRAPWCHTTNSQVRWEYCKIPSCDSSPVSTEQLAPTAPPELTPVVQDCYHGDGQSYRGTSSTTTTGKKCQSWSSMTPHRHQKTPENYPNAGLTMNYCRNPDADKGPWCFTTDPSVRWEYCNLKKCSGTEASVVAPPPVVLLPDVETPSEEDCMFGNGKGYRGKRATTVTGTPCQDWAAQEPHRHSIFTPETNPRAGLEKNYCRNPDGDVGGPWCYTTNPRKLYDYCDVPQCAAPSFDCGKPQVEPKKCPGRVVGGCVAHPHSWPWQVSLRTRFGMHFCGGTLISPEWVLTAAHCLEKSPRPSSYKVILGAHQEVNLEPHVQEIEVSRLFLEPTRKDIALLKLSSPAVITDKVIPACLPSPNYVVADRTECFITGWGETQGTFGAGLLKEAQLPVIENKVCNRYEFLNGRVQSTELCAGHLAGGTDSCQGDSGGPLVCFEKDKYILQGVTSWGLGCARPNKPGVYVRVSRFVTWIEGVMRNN

The term Kd denotes the equilibrium constant for the complex coming apart. The low end stands for higher affinity, the high end for lower affinity. A word on the koff: it is a measure of how fast the partners let go of each other. Broadly, the kon is the second-order rate constant of association. High values mean faster complex formation, low ones slower complex formation. With “K^98A/R^101A/H^102A/E^104A/K^111A PAM (KRHEK-PAM) (from UniProt P49054 30-384) (natural protein)”, in series [1], the Kd was found to be 50 nM, the koff is 0.017 s⁻¹ and the kon came out at 340000 M⁻¹ s⁻¹.
For the molecule “Wt-PAM (Pg-binding group A streptococcal M-like protein, GAS strain NS13) (from UniProt P49054 30-384) (natural protein)”, in series [1], the Kd was 23 nM and 33 nM; the koff was found to be 0.0079 s⁻¹; the kon was found to be 340000 M⁻¹ s⁻¹.
“K^98A/K^111A PAM (KK-PAM) (from UniProt P49054 30-384) (natural protein)”: in series [1], the Kd was 38 nM and 44 nM; the koff turned out to be 0.0095 s⁻¹; the kon was found to be 250000 M⁻¹ s⁻¹.
Consider `NCCCCCC(=O)O` [6-AHA, 6-aminohexanoic acid], for which the “rate enhancement of uPA-catalyzed Pm generation” value is 2.2 fold in series [2] (Cl^− buffer (data not shown)) and 1.1 fold in series [2] (acetate buffer (data not shown)). In addition, the “increase in Pg conversion by uPA” value in series [3] was 1.2 fold. Also, the “decrease in sedimentation coefficient (S°20,w) of Pg” value in series [4] is given as “approximately 1 unit”.
As to “wt-PAM: Pg-binding group A streptococcal M-like protein, GAS strain NS13, full-length wild type (VEKLTADAELQRLKNERHEEAELERLKSEY)”, in series [5], the “apparent molecular weight (Mw,app), self-association” value is recorded as 71600. In addition, the “increase in SK-mediated Pg activation rate” value in series [6] (20 nM PAM, Pg 80 nM, equimolar SK, 10 mM HEPES/100 mM NaCl, pH 7.4) is 3.6 fold. The “enhancement in Pg conversion rate by SK” value in series [6] (500 nM PAM, Cl^− buffer (data not shown)) is given as 220 fold.
In the case of “R^101A/H^102A PAM (RH-PAM) (from UniProt P49054 30-384) (natural protein)”, in series [1], the Kd was 424 nM and 731 nM; the off-rate constant (koff) came out at 0.014 s⁻¹; the kon worked out at 33000 M⁻¹ s⁻¹.
